Columns and labels:
thrombin = thrombin (Homo sapiens, UniProt P00734); experiment: Cleavage assay of SAPE-labeled ADAM9 bacteria with thrombin; format: biochemical; details: 75 nM thrombin, 3 h, FACS
Summary of the method: (§1)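 ADAM9 substrate-displaying bacteria were subcultured 1:100 in LB for 45 min at 37 °C, induced with 0.04% arabinose for 1 h, then labeled with SAPE (final […]) for 1 h. 10^7 bacteria were incubated for 3 h with thrombin (final 75 nM) or dilutions of sonicated PANC-1 lysate, with PBS or reaction buffer as controls. After two PBS washes, SAPE-positive bacteria were counted by flow cytometry, with unlabeled bacteria as the negative control.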

rMMP9 = rMMP9 (Homo sapiens, UniProt P14780); experiment: Cleavage assay of SAPE-labeled ADAM9 bacteria with rMMP9, alone or with S3304; format: biochemical; details: 200 nM rMMP9, 3 h, FACS
rMMP9, sequence (P14780 94-707, species assumed): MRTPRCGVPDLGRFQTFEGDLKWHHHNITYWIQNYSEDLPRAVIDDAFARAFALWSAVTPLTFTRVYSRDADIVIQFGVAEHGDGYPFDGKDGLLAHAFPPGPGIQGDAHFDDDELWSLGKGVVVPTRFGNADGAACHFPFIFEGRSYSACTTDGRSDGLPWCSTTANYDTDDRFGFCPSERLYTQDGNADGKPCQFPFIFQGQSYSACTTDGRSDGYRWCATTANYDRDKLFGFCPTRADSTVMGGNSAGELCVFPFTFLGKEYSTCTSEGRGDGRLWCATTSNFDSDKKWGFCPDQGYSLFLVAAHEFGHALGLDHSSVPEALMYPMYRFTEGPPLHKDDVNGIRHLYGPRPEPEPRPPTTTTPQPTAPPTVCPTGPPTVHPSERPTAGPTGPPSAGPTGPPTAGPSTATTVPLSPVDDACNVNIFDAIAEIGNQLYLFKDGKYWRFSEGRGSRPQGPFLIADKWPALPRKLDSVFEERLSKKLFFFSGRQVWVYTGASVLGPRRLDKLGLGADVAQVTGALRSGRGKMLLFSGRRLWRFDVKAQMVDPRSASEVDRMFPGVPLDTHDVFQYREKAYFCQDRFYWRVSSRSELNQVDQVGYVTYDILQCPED

PANC-1 lysate = experiment: Cleavage assay of SAPE-labeled ADAM9 bacteria with PANC-1 lysate; format: biochemical, human; details: highest PANC-1 lysate concentration, 3 h, FACS; dose-dependent
Summary of the method: as §1

PLAQAVRSSK [ADAM9 substrate]
effect on fluorescence of SAPE-labeled ADAM9 bacteria (thrombin): did not reduce fluorescence
effect on SAPE-positivity of ADAM9 bacteria (rMMP9): greatly reduced SAPE-positivity
ADAM9 substrate cleavage by PANC-1 lysate (loss of SAPE-positive bacteria) (PANC-1 lysate): near-complete
